This is an account of results in ChEMBL document CHEMBL3045340, “Synthesis and antifungal activity of novel bisdithiocarbamate derivatives of carbohydrates against Fusarium oxysporum f. sp. lini” (2000).

Experiment [1] relates to Fusarium oxysporum f. sp. lini. Briefly: Induction of morphological alterations in Fusarium oxysporum f. sp. lini. Format: functional, organism-based. The essentials:
(§1)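 Fayret liquid medium with compound in DMF at 0.58 mM dithiocarbamoyl equivalent, inoculated with glass-wool-filtered spores (hemocytometer count) from 10-day-old MEA culture to 104 spores mL-1; shaken at 90 tpm, 20 °C, 12 h photoperiod, 7 days; spore germination and hyphal morphology of treated versus untreated fungus examined by light microscopy.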

Experiment [2] concerns Fusarium oxysporum f. sp. lini. Briefly: Antifungal activity against Fusarium oxysporum f. sp. lini assessed as inhibition of radial fungal growth at 0.58 mM after 6 days. Particulars: 144 h, read-out: GI. Format: functional. The essentials:
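Mycelial plug (6 mm) cut from margin of 4-day-old MEA culture placed on MEA plates containing compound (DMF vehicle, ≤1% v/v final) at 0.58 mM dithiocarbamoyl equivalent; 20 °C, 12 h photoperiod; colony diameter read daily over 6 days; percent growth inhibition versus untreated culture; three replicates per treatment, two runs; two-sample t-test, P 0.01.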

Experiment [3] relates to Fusarium oxysporum f. sp. lini. The experiment is described as follows: Induction of delay in spore germination of Fusarium oxysporum f. sp. lini. The format is functional, organism-based. The essentials: as §1
Experiment [4] has as its system Fusarium oxysporum f. sp. lini. The experiment is described as follows: Inhibition of spore germination of Fusarium oxysporum f. sp. lini. Format: functional, organism-based. Summed up:
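Liquid Fayret medium held N,N-dimethylformamide solutions at 0.58 mM equivalent of dithiocarbamoyl group. Spores were washed from a 10-day MEA culture, glass-wool filtered, counted by hemocytometer and seeded at 10^4 spores mL-1. Tubes were shaken at 90 tpm at 20 °C under a 12 h photoperiod for 7 days. Germination timing and hyphal morphology were assessed by light microscopy against untreated controls.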

Experiment [5] relates to Fusarium oxysporum f. sp. lini. Briefly: Antifungal activity against Fusarium oxysporum f. sp. lini assessed as inhibition of radial fungal growth at 100 ppm after 6 days. The format is functional. Summed up: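 Radial growth on malt extract agar. Compounds dissolved in N,N-dimethylformamide (final ≤1% v/v) were mixed into molten MEA at 50 °C, giving 0.58 mM equivalent of dithiocarbamoyl group. A 6 mm plug from the margin of a 4-day MEA culture was placed on each plate. Plates were held at 20 °C under a 12 h photoperiod, with colony diameter read daily for 6 days. Two runs, three replicates each; two-sample t-test against untreated cultures.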

Activity calls are given as the source filed them. The calls are words filed in the database; no cut-off is given here.

Consider `CCSC(=S)NCC(O)CNC(=S)SCC`, for which the outcome in experiment [1] and in experiment [3] was Active. Further, the inhibition of growth at 580 µM in experiment [2] was 27%.
`CCN(CC)C(=S)SC[C@H](O)[C@H]1O[C@@H]2OC(C)(C)O[C@@H]2[C@H]1SC(=S)N(CC)CC`: in experiment [2], the inhibition of growth at 580 µM turned out to be 17%. In experiment [3], the result was Active.
As to `CCCC(=O)OC(CSC(=S)N(CC)CC)CSC(=S)N(CC)CC`, in experiment [2], the inhibition of growth at 580 µM came out at 12%.
With `CCN(CC)C(=S)SC[C@H]1OC(O)[C@H](O)[C@@H](SC(=S)N(CC)CC)[C@@H]1O` (stereo not given in full), the outcome in experiment [1] and in experiment [3] was Active. Also, the inhibition of growth at 580 µM in experiment [2] stood at 18%.
With `CCN(CC)C(=S)S` [DITIOCARB SODIUM], the inhibition result in experiment [4] is “Active”. In addition, the inhibition of growth at 100 ppm in experiment [5] (144 h, read-out: GI) worked out at 18%.
For the molecule `CCN(CC)C(=S)SCC(CSC(=S)N(CC)CC)OC(C)=O`, the inhibition of growth at 580 µM in experiment [2] was 12%.
The same measure, in the same setting: next, `CCN(CC)C(=S)SCC(O)CO` (racemic): 10%.
With maneb, the inhibition entry in experiment [4] is “Active”. The growth inhibition (GI) in experiment [5] was found to be 12%.
As to `CCCCCCCC(=O)OC(CSC(=S)N(CC)CC)CSC(=S)N(CC)CC`, the inhibition of growth at 580 µM in experiment [2] was determined as 7%.
On the same count and under the same terms, next, `CCN(CC)C(=S)SCC(=O)CSC(=S)N(CC)CC`: 12%.
With `CCN(CC)C(=S)SCC(O)CSC(=S)N(CC)CC`, the result in experiment [1] and in experiment [3] was Active. Further, the inhibition of growth at 580 µM in experiment [2] is 30%.
